# Source: PubChem BioAssay
# NS3 helicase inh: HCV NS3 helicase inhibition. 0.56% of 290,000 active. NS3 helicase DNA unwinding, Cy5 molecular beacon fluorescence. inhibition, % at 10.9 µM;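 active means inhibition above the mean of all tested compounds plus 3 SD, set per campaign, cut at about 35% in these data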;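 further: 0% = DMSO wells and 100% = thioflavine S control wells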
#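 System: NS3 helicase fragment of HCV / Schedule: 1 h at 25 °C / Control set: DMSO alone as 0% and 110 µM thioflavine S as 100% / Reagent: Cy5/quencher beacon DNA duplex and ATP to start / Technique: Cy5 fluorescence / Replication: singlicate / Evaluation: % inhibition of end-to-start signal ratio versus controls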
# core dimer inh: blocks dimerization of HCV core protein; TR-FRET GST/Flag-core106 dimerization, 1536-well; inhibition, % at 5 µM; 0.33% of 300,000 active; AID 1899;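 active means inhibition above the mean of all tested compounds plus 3 SD, set per screening campaign, cut at about 45% in these data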
#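 Material: GST/Flag-tagged HCV core106 proteins. Incubation: 4 h, 22.5 °C incubation. Read-out basis: inhibition (%) from 671 over 617 nm ratio. Measured by: TR-FRET, excitation 340 nm, emission 617 and 671 nm.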
# APOBEC3A inh: blocks human APOBEC3A ssDNA deamination. P31941. recombinant A3A, FAM/TAMRA ssDNA deamination fluorescence. inhibition, % at 20 µM. 0.41% of 330,000 active. AID 493011;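 active means at least 40% inhibition at 20 µM here, with at most 30% in a related deaminase screen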;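 further: plate controls were A3A with DMSO for no effect and wells lacking A3A enzyme for full effect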
# ABHD5-PLIN5 inh: inhibitors of human ABHD5-perilipin-5 interaction. AID 602281. 0.78% of 360,000 active. Q00G26+Q8WTS1. inhibition, % at 4 µM. Split G. princeps luciferase complementation, luminescence, 4 h;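 active means inhibition above the mean inhibition across every tested compound plus 3 SD, cut at about 22% in these data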;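 further: 0% = DMSO only wells and the 100% control is not disclosed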
# Target sequence (Q00G26 whole entry, looked up): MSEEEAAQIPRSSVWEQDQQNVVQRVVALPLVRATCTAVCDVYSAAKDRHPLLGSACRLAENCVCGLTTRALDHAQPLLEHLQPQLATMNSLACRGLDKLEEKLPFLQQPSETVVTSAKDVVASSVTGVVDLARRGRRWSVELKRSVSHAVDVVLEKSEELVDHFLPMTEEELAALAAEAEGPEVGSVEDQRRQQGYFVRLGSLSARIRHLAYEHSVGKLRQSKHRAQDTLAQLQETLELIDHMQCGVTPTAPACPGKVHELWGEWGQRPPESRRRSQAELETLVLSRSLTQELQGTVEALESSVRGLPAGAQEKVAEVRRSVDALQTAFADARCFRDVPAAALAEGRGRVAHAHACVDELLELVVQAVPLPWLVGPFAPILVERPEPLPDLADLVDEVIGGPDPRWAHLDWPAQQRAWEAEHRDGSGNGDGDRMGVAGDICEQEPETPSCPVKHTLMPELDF
# Target sequence (Q8WTS1 whole entry, looked up): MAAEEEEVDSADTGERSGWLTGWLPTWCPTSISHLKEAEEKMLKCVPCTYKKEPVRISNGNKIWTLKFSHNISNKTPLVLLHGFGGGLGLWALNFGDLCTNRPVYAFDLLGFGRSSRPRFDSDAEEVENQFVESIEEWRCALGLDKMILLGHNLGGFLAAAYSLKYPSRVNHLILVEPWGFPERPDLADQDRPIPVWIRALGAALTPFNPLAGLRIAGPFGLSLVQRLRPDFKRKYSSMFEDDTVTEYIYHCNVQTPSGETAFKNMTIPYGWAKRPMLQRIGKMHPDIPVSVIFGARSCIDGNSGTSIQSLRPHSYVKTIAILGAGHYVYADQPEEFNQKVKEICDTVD
# PRMT1 inh: blocks human protein arginine methyltransferase 1; Q99873; 1.3% of 370,000 active; recombinant PRMT1, activity-based probe fluorescence polarization; inhibition, % at 2.79 µM;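 active means inhibition above about 21% made by adding two undisclosed values, limit read from the data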
# A3G deaminase: APOBEC3G (human) deaminase inhibition; inhibition, % at 20 µM; 0.28% of 330,000 active; recombinant A3G, ssDNA deamination FAM/TAMRA fluorescence; Q9HC16;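 active means inhibition of at least 40% at 20 µM, with no more than 30% in the related APOBEC3A deaminase screen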;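 further: plate controls were DMSO wells with A3G for no effect and wells lacking A3G enzyme for full effect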
# Numbers without * were called inactive; / = not tested or not shown. The list is not random: actives were taken first. Their share in the collection is about 2.9%.
SMILES,NS3 helicase inh,core dimer inh,APOBEC3A inh,ABHD5-PLIN5 inh,PRMT1 inh,A3G deaminase
CC(=O)c1ccc(NC(=O)CSc2nnc(-c3ccco3)c(-c3ccco3)n2)cc1,35,36,84,23*,73*,68
Cn1c(SCC(=O)Nc2sccc2C#N)nnc1-c1ccccc1,8,49*,-2,5,2,-5
O=c1cc(O)n(C2CCCCCC2)c(=O)[nH]1,1,7,-1,-23,24*,-3
COC(=O)c1ccc(/C=C/C(=O)c2cccc(OC)c2)cc1,-9,-4,-1,14,5,-3
Cc1sc2ncnc(N3CCC(C(=O)Nc4ccc(OC(F)F)c(Cl)c4)CC3)c2c1C,/,/,11,-13,3,-1
c1ccc2c(c1)Nc1cc3ccccc3cc1S2,4,1,-4,-9,-2,-15
CCS(=O)(=O)N1Cc2cc(C(=O)NCCOC)nc(-c3cccc(-c4ccncc4)c3)c2[C@H]1CCO,/,/,/,5,-3,/
CCCCNC(=O)C1(C)CCCCN1C(=O)c1ccc(OC)c(C(F)(F)F)c1 (stereo not drawn),/,/,/,-4,2,/
O=C(N/N=C/c1ccc(O)cc1O)c1ccc(CN2C(=O)c3cccc4cccc2c34)cc1,-2,54*,7,6,1,2
C=C1C(=O)C23CCC4C(C)(C(=O)OC)CCCC4(C)C2CCC1(O)C3 (stereo not drawn),/,/,/,72*,29*,/
O=C(OCC#CCSc1nnc(-c2cc3ccccc3cc2O)o1)c1ccc(F)cc1,/,/,/,/,-4,/
COc1ccc(NC(=O)C2CC(=O)N(c3ccccc3F)C2)cc1S(=O)(=O)N1CCCCC1 (stereo not drawn),/,/,/,0,4,/
COc1cc(/C=c2\sc3nc(-c4ccncc4)nn3c2=O)ccc1OC(C)=O,6,/,/,/,/,/
CCCn1nc([N+](=O)[O-])c(C(C#N)c2nc3ccccc3s2)c(Cl)c1=O (stereo not drawn),-15,3,2,11,28*,-3
CCOc1ccc(C2C(C#N)=C(N)SC(N)=C2C#N)cc1OCC,/,58*,-6,-4,-3,19
O=[N+]([O-])/C=C/c1c(OCc2ccccc2)ccc2ccccc12,9,8,0,84*,/,-8
CC(C)CCN1C(=O)CSCC1(C)C(=O)Nc1ccc2c(c1)OCCO2 (stereo not drawn),/,/,/,0,0,/
COc1ccc(NC(=O)N(C)C[C@H]2OCc3cnnn3CCCC(=O)N([C@H](C)CO)C[C@@H]2C)c(OC)c1,/,/,/,/,4,/
CC(C)(C)c1cc[n+](/C(C(=S)Nc2ccccc2F)=C(/[O-])c2ccc3c(c2)OCCO3)cc1,-3,23,-1,-12,24*,-4
CCOC(=O)c1sc(=S)n(CC)c1N,-5,-2,0,4,0,-9
O=c1[nH][nH]c2c([N+](=O)[O-])ccc(F)c12,/,/,/,/,9,/
CCN(CC)c1ccc(C(=O)OCc2cc(=O)oc3cc(O)ccc23)cc1,11,50*,1,0,-1,-2
FC(F)Oc1ccc(-c2csc(NNC3=NCCCCC3)n2)cc1,-13,-7,-5,-12,38*,-3
CN1C(=O)c2cc(NS(=O)(=O)c3ccc(F)cc3)ccc2OC[C@H]2O[C@@H](CC(=O)NCC(F)(F)F)CC[C@@H]21,/,/,/,/,-3,/
Cc1ccc2nc(/C(C#N)=C/c3ccc(O)c(O)c3)[nH]c2c1,24,-43,-12,-2,27*,-18
SMILES,NS3 helicase inh,core dimer inh,APOBEC3A inh,ABHD5-PLIN5 inh,PRMT1 inh,A3G deaminase
CS(=O)(=O)N1N=C(c2ccco2)CC1c1ccc(Cl)cc1Cl (stereo not drawn),16,3,-1,9,-1,-2
COc1ccc(NC(=O)CSc2nc(O)cc(=O)[nH]2)c(OC)c1,9,0,0,1,16,-3
COC(=O)c1ccc(CCc2cc(O)ccc2O)cc1,/,/,/,42*,/,/
O=C1CSC(=S)N1N=Cc1ccc(Cl)s1,/,/,/,-17,25*,/
N#CCc1ccc(NC(=O)/C=C/c2ccc([N+](=O)[O-])o2)cc1,20,/,/,10,/,/
COc1ccc2c(c1)CC/C(=C\Nc1ccc3c(c1)OCO3)C2=O,13,-12,-5,-7,29*,21
Cc1ccc2nc(N3CCN(S(=O)(=O)c4ccc(C)c(Cl)c4)CC3)c(C#N)cc2c1,-8,62*,-1,-3,1,-2
OC(c1ccccc1)c1nc(-c2ccccc2)cs1 (stereo not drawn),/,/,/,-1,3,/
CC(C)(C)c1nnc2sc(SC/C(O)=C(\C#N)c3nc4ccccc4[nH]3)nn2c1=O,1,60*,2,-3,10,-1
COc1ccccc1Nc1ncc(-c2cccs2)s1,2,50*,5,-13,18,11
Cc1ccc(N2C(=O)CC(NCC3CCCO3)C2=O)cc1 (stereo not drawn),2,-2,5,7,45*,-1
Cc1oc(-c2ccccc2Cl)nc1CSCC(=O)NC1CC1,2,2,-1,7,3,-10
CCOc1ccc(C(=O)CC(C(=O)O)N2CCN(Cc3ccccc3)CC2)cc1 (stereo not drawn),/,/,3,95*,/,2
NS(=O)(=O)c1ccc(N=Nc2c[nH]c(=O)c(O)c2)cc1,9,-27,12,-14,27*,11
CCN(CC)C(=O)[C@H]1C[C@H](CC(=O)NCCCn2ccnc2)C(=O)N2CCc3c([nH]c4cc(CCC(=O)N(C)C)ccc34)[C@]12C,/,/,6,3,-1,7
N#CC1=C(N)SC(N)=C(C#N)C1c1cccc(Oc2ccccc2)c1,17,18,-7,1,-3,-12
CSc1sc2ccccc2[n+]1CCCS(=O)(=O)[O-],2,-1,2,-8,23*,6
O=C1NC(Cc2ccccc2)c2nc3cc(Cl)ccc3c(=O)n2-c2ccccc21 (stereo not drawn),/,/,0,/,0,-9
O=C(CSc1nc2ccccc2c(=O)[nH]1)c1ccc(O)c(O)c1,0,-1,3,6,23*,0
CCC(C(=O)Nc1ccccc1N1CCCC1)c1cccc(Cl)c1 (stereo not drawn),/,/,/,/,2,/
CCc1ccc2[nH]c(=O)c(CN(Cc3ccccc3)Cc3nnnn3Cc3ccco3)cc2c1,22,21,11,14,13,-1
N=c1cc(C2(O)CCCCC2)n2c(nc3ccccc32)s1,2,-1,-4,-5,25*,0
Cc1cc(C(=O)NCc2cccs2)c(C)o1,4,4,-5,5,21*,-8
